# Test results: ChEMBL document CHEMBL1131242, “6beta-Acetoxynortropane: a potent muscarinic agonist with apparent selectivity toward M2-receptors” (J Med Chem, 1998)
# Numbering of substitutions follows the chain as printed.
# Assays:
# [1] = target: T1, Muscarinic acetylcholine receptor M1 (Rattus norvegicus) (UniProt P08482); experiment: (§1) Percentage inhibition of binding of [3H]quinuclidinyl benzilate to muscarinic receptors in membranes of CHO cells transfected with Muscarinic acetylcholine receptor M1; assay type: cell membranes; conditions: concentration not given here
# T1 sequence (whole entry): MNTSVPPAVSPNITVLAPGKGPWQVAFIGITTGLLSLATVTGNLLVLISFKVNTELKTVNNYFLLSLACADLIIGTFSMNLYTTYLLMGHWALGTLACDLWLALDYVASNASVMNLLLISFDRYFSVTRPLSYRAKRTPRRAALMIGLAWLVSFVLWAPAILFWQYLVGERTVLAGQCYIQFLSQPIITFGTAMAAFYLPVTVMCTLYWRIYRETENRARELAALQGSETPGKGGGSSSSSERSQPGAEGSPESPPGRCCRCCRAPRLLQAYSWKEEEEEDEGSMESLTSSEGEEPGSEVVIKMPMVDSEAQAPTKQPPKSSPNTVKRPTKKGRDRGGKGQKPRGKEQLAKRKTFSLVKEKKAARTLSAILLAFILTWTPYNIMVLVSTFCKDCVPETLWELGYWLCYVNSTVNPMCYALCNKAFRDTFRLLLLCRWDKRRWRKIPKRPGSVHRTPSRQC
# How it was run: (§2)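 Membranes from CHO cells expressing human M1–M4 receptors in 25 mM sodium phosphate pH 7.4 with 5 mM MgCl2, 30 min at 37 °C, triplicate. [3H]quinuclidinyl benzilate was 0.2 nM for M1 and M3 and 0.1 nM for M2 and M4. Nonspecific binding used 10 µM atropine for M1 and 1 µM for the others.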
# [2] = target: T2, Muscarinic acetylcholine receptor M1 (Rattus norvegicus, UniProt P08482); experiment: Inhibition of binding of [3H]oxotremorine M to Muscarinic acetylcholine receptor M1 in rat cerebral cortical membranes; assay type: cell membranes, Membrane
# T2 sequence (P08482 whole entry): T1 sequence (whole entry)
# How it was run: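 Agonist radioligand assay: rat cortical membranes with 2 nM [3H]oxotremorine M in 25 mM sodium phosphate pH 7.4 with 5 mM MgCl2, 2 h at 25 °C, in triplicate. Nonspecific binding used 5 µM atropine. Filtration followed by scintillation counting.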
# [3] = target: T2, Muscarinic acetylcholine receptor M1; experiment: Affinity versus [3H]oxotremorine M (agonist) binding to Muscarinic acetylcholine receptor M1 in Rat Cerebral Cortical Membranes, (Kd=[…])
# [4] = target: T3, Muscarinic acetylcholine receptor M4 (Rattus norvegicus) (UniProt P08485); experiment: Inhibition of binding of [3H]quinuclidinyl benzilate to Muscarinic acetylcholine receptor M4 […] at 300 uM concentration; assay type: cell membranes; conditions: Membrane
# T3 sequence (whole entry): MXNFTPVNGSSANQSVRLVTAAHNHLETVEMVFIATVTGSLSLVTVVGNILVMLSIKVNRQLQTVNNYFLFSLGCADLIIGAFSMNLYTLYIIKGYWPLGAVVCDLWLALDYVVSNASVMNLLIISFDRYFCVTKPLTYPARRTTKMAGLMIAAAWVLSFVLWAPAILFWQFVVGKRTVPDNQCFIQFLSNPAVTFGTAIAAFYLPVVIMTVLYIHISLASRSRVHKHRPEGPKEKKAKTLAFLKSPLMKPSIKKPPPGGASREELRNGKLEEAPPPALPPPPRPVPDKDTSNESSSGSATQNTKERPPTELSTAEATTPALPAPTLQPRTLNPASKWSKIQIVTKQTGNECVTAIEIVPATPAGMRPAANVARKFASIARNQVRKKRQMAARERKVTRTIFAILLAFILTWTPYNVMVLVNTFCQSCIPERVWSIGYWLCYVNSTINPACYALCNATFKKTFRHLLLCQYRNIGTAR
# [5] = target: Muscarinic acetylcholine receptor M3 (Rattus norvegicus) (UniProt P08483); experiment: Percentage inhibition of binding of [3H]quinuclidinyl benzilate to muscarinic receptors in membranes of CHO cells transfected with Muscarinic acetylcholine receptor M3; assay type: cell membranes; conditions: concentration not given here
# Sequence of Muscarinic acetylcholine receptor M3 (Rattus norvegicus) (P08483 whole entry, looked up): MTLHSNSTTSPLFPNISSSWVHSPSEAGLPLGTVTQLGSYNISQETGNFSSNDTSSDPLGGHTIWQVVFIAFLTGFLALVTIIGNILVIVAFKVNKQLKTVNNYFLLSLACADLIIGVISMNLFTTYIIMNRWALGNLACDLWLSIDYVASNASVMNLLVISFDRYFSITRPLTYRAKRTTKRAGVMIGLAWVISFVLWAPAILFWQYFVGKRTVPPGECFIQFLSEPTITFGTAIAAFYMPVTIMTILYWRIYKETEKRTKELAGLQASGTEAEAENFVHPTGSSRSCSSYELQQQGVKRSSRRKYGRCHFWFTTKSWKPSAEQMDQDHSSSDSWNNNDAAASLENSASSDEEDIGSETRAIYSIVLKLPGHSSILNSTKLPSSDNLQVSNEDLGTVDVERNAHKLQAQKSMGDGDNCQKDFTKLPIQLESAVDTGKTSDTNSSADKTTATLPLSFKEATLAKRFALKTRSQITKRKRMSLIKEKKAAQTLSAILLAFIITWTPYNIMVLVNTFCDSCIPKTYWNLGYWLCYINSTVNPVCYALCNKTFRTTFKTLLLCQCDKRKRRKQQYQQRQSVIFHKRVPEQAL
# [6] = target: T4, Neuronal acetylcholine receptor; alpha4/beta2 (Rattus norvegicus, UniProt P09483+P12390); experiment: Inhibition of binding of [3H]nicotine to Nicotinic acetylcholine receptor alpha4-beta2 in rat cerebral cortical membranes; assay type: cell membranes, Membrane
# T4 sequence (P09483 whole entry): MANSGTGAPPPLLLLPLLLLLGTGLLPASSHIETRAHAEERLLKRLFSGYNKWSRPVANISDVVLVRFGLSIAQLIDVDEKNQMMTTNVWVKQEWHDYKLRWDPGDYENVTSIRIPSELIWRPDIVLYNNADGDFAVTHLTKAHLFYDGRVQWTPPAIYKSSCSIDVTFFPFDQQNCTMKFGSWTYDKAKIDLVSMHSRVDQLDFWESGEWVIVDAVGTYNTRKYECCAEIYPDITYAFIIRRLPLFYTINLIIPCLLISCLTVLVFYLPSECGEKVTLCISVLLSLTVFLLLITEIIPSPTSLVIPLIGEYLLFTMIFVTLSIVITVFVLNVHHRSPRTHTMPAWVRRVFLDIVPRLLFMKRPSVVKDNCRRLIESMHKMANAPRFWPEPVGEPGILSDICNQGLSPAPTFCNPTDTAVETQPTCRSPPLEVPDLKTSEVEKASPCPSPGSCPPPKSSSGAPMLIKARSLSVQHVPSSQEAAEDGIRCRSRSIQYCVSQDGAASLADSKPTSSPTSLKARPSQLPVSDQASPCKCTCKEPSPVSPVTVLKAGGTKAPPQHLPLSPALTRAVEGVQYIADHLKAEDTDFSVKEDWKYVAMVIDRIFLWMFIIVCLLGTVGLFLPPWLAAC
# T4 sequence (P12390 whole entry): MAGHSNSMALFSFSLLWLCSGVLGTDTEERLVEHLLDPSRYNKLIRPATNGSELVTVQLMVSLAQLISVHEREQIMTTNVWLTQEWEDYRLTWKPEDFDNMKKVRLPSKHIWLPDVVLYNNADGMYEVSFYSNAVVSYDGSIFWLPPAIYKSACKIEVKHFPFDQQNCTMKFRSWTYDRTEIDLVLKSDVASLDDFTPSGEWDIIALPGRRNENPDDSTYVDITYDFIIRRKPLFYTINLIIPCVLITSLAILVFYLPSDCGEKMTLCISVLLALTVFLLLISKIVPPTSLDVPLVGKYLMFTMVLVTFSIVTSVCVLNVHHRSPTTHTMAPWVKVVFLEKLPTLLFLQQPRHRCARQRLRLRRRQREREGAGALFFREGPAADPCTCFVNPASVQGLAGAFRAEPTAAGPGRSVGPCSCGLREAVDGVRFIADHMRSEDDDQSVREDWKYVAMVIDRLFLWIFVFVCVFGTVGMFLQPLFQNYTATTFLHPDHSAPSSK
# How it was run: (§3)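 Rat cerebral cortex membranes with 0.2 nM [3H]nicotine in HEPES binding buffer pH 7.4 containing 200 µM diisopropyl fluorophosphate. Incubation was 120 min at 0–4 °C, in triplicate. Nonspecific binding used 1 µM nicotine. Samples were filtered through polyethylenimine-soaked GF/B filters and counted.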
# [7] = target: T4, Neuronal acetylcholine receptor; alpha4/beta2; experiment: The compound was evaluated for percentage inhibition of binding of [3H]- nicotine to Nicotinic acetylcholine receptor alpha4-beta2 in Rat Cerebral Cortical Membranes; assay type: protein-complex assay; how it was run: as §3
# [8] = target: T3, Muscarinic acetylcholine receptor M4 (Rattus norvegicus); experiment: (§4) Inhibition of binding of [3H]quinuclidinyl benzilate to muscarinic receptors in membranes of CHO cells transfected with Muscarinic acetylcholine receptor M4; assay type: cell membranes; conditions: concentration not given here; how it was run: as §2
# [9] = target: T5, Muscarinic acetylcholine receptor M2 (Rattus norvegicus, UniProt P10980); experiment: (§5) Inhibition of binding of [3H]quinuclidinyl benzilate to muscarinic receptors in membranes of CHO cells transfected with Muscarinic acetylcholine receptor M2; assay type: cell membranes; how it was run: as §2
# T5 sequence (P10980 whole entry): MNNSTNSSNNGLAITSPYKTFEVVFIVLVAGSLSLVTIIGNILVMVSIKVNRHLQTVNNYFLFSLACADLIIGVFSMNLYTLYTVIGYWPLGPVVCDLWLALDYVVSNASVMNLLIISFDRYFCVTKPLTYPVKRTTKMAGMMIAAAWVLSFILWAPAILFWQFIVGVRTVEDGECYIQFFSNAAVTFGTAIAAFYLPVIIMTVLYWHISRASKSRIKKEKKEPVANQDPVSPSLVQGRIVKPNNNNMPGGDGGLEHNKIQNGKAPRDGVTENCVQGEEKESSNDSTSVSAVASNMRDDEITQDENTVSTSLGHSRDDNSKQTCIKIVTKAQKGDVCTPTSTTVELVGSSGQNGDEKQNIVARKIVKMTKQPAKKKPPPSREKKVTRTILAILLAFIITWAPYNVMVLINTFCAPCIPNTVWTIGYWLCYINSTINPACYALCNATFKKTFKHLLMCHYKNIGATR
# [10] = target: Muscarinic acetylcholine receptor M2 (Homo sapiens) (UniProt P08172); experiment: Inhibition of binding of [3H]quinuclidinyl benzilate to Muscarinic acetylcholine receptor M2 in membranes of transfected CHO cells
# [11] = target: Muscarinic acetylcholine receptor M1 (Homo sapiens) (UniProt P11229); experiment: Inhibition of binding of [3H]quinuclidinyl benzilate to human Muscarinic acetylcholine receptor M1 in membranes of transfected CHO cells at 300 uM concentration; conditions: Membrane
# Target sequence in this assay (P11229 whole entry, looked up): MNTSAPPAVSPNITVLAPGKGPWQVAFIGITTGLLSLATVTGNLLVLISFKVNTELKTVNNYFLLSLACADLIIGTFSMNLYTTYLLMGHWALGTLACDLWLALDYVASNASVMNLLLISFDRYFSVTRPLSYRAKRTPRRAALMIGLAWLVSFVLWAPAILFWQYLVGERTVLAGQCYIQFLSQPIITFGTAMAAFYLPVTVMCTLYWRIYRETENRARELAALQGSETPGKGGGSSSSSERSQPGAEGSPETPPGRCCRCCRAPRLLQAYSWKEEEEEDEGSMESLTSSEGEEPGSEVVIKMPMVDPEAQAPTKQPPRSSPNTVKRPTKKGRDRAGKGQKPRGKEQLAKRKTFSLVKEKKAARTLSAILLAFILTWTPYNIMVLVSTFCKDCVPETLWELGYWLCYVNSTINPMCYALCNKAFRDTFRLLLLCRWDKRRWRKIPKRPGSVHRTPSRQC
# [12] = target: T6, Muscarinic acetylcholine receptor M3 (Homo sapiens, UniProt P20309); experiment: Inhibition of binding of [3H]quinuclidinyl benzilate to human Muscarinic acetylcholine receptor M3 in membranes of transfected CHO cells at 100 uM concentration; conditions: Membrane
# Target sequence in this assay (P20309 whole entry, looked up): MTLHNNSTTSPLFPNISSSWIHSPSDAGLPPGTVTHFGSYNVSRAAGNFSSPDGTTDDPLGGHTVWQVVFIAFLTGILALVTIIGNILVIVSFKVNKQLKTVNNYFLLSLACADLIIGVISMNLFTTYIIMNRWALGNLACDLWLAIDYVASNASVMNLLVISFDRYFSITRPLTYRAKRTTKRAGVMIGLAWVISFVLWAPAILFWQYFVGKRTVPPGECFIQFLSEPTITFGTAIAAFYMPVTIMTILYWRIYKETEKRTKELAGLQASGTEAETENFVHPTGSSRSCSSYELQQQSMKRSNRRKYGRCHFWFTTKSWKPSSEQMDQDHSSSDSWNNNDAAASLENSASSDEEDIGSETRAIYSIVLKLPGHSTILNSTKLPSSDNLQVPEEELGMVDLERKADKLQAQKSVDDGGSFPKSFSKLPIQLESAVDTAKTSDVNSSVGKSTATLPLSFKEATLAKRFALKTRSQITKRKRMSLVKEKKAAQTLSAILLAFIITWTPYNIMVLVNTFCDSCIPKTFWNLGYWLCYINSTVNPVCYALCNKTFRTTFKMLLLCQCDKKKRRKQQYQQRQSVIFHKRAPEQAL
# [13] = target: T7, Muscarinic acetylcholine receptor M1 (Homo sapiens) (UniProt P11229); experiment: as §1; assay type: cell membranes; conditions: concentration not given here; how it was run: as §2
# T7 sequence (whole entry): T1 sequence (whole entry) with V5A, S254T, S309P, K320R, G337A, V413I
# [14] = target: T2, Muscarinic acetylcholine receptor M1; experiment: Inhibition of binding of [3H]quinuclidinyl benzilate to Muscarinic acetylcholine receptor M1 in rat cerebral cortical membranes; assay type: cell membranes, Membrane
# How it was run: (§6)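 Rat cerebral cortex membranes were homogenised in 50 mM Tris-HCl pH 7.4 and diluted in HEPES binding buffer. They were incubated with 0.2 nM [3H]quinuclidinyl benzilate in 20 mM HEPES pH 7.4 with 10 mM MgCl2 and 100 mM NaCl for 30 min at 37 °C, in triplicate. Nonspecific binding used 1 µM atropine. Filtration was followed by scintillation counting.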
# [15] = target: T2, Muscarinic acetylcholine receptor M1; experiment: The compound was evaluated for inhibition of binding of [3H]quinuclidinyl benzilate to Muscarinic acetylcholine receptor M1 in Rat Cerebral Cortical Membranes; how it was run: as §6
# [16] = target: T2, Muscarinic acetylcholine receptor M1; experiment: Affinity versus [3H]quinuclidinyl benzilate (antagonist) binding to Muscarinic acetylcholine receptor M1 in Rat Cerebral Cortical Membranes,; how it was run: as §6
# [17] = target: T6, Muscarinic acetylcholine receptor M3; experiment: Inhibition of binding of [3H]quinuclidinyl benzilate to muscarinic receptors in membranes of CHO cells transfected with Muscarinic acetylcholine receptor M3; assay type: cell membranes
# Target sequence in this assay (P20309 whole entry): as the sequence (P20309 whole entry, looked up) above
# [18] = target: T8, Muscarinic acetylcholine receptor M2 (Homo sapiens, UniProt P08172); experiment: as §5; assay type: cell membranes
# T8 sequence (P08172 whole entry): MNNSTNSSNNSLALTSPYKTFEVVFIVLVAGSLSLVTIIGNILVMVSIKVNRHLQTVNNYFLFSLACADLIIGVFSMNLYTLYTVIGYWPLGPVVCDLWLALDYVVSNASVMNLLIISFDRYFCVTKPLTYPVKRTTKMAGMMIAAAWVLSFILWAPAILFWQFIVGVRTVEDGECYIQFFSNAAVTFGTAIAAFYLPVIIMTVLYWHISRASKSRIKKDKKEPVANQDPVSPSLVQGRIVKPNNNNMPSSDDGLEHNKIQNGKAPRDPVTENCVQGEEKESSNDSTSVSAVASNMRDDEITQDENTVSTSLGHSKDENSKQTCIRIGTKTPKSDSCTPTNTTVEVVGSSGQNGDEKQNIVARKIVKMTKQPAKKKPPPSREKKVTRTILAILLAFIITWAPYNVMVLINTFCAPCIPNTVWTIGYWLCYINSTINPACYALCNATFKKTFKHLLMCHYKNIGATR
# [19] = target: T9, Muscarinic acetylcholine receptor M4 (Homo sapiens, UniProt P08173); experiment: as §4; assay type: cell membranes
# T9 sequence (P08173 whole entry): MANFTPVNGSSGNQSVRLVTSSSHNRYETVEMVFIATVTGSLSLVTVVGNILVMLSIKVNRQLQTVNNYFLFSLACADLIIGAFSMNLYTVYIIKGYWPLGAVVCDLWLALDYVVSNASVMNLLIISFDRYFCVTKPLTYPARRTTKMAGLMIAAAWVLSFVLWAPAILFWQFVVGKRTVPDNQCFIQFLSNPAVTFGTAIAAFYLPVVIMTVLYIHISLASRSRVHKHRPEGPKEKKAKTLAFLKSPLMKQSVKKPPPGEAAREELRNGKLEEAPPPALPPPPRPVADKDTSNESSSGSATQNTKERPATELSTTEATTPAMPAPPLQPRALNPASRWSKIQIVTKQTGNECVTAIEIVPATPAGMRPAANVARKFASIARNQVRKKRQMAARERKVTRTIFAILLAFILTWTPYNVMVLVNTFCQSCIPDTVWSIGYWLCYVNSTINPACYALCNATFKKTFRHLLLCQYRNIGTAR
# [20] = target: T1, Muscarinic acetylcholine receptor M1 (Rattus norvegicus); conditions: Membrane; 30 uM
# [21] = target: Muscarinic acetylcholine receptor M4 (Homo sapiens) (UniProt P08173); experiment: Inhibition of binding of [3H]quinuclidinyl benzilate to Muscarinic acetylcholine receptor M4 in membranes of transfected CHO cells
# [22] = target: Muscarinic acetylcholine receptor M4 (Homo sapiens) (UniProt P08173); experiment: Inhibitory activity against [3H]-cyclic AMP accumulation in CHO transfected cells mediated by Muscarinic acetylcholine receptor M4
# [23] = target: T10, Muscarinic acetylcholine receptor M4 (Homo sapiens) (UniProt P08173); experiment: Inhibition of binding of [3H]quinuclidinyl benzilate to muscarinic receptors in membranes of CHO cells transfected with Muscarinic acetylcholine receptor M4
# T10 sequence (whole entry): T9 sequence (P08173 whole entry)
# [24] = target: T6, Muscarinic acetylcholine receptor M3; experiment: Percentage inhibition of binding of [3H]quinuclidinyl benzilate to muscarinic receptors in membranes of CHO cells transfected with Muscarinic acetylcholine receptor M3
# Target sequence in this assay (P20309 whole entry, looked up): as the sequence (P20309 whole entry, looked up) above
# [25] = target: T6, Muscarinic acetylcholine receptor M3; experiment: Inhibitory activity against stimulation of [3H]inositol monophosphate accumulation in [3H]inositol-labelled CHO transfected cells mediated by Muscarinic acetylcholine receptor M3
# Target sequence in this assay (P20309 whole entry, looked up): as the sequence (P20309 whole entry, looked up) above
# [26] = target: T4, Neuronal acetylcholine receptor; alpha4/beta2; experiment: Inhibition of binding of [3H]nicotine to Nicotinic acetylcholine receptor alpha4-beta2 in rat cerebral cortical membranes at 100 uM concentration; assay type: cell membranes, Membrane
# How it was run: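 [3H]nicotine (0.2 nM) binding to rat cortical membranes, with 200 µM diisopropyl fluorophosphate, 120 min at 0–4 °C, triplicate. Nonspecific binding with 1 µM nicotine. Percent inhibition at 100 µM test agent; mean ± SEM, n = 4.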
structure (smiles),measurement,setting,value
COC(=O)[C@H]1CC2NC1CC[C@@H]2O (some centres undefined),inhibition,[1],2%
same,Ki,[2],18 µM
same,Ki,[3],18 µM
same,inhibition,[4],33%
same,inhibition,[5],0%
same,Ki,[6],4 µM
same,Ki,[7],4 µM
same,inhibition,[8],33%
same,Ki,[9],12 µM
same,Ki,[10],12 µM
same,inhibition,[11],2%
same,inhibition,[12],0%
CC(=O)OC1CC2CCCC1N2C (centres undefined),inhibition,[13],48%
same,Ki,[2],2.6 µM
same,Ki,[14],280 µM
same,Ki,[15],280 µM
same,Ki,[16],280 µM
same,Ki,[3],2.6 µM
same,Ki,[17],15 µM
same,Ki,[18],2.7 µM
same,Ki,[19],8.3 µM
same,Ki,[6],1.5 µM
same,Ki,[7],1.5 µM
same,inhibition,[20],48%
same,Ki,[10],2.7 µM
same,Ki,[21],8.3 µM
C[C@@H]1O[C@H](C[N+](C)(C)C)C[C@H]1O [MUSCARINE],Ki,[21],1.4 µM
same,IC50,[22],0.47 µM
same,Ki,[23],1.4 µM
same,inhibition,[12],28%
same,inhibition,[24],28%
same,EC50,[25],0.13 µM
COC(=O)C1=CCCN(C)C1 [ARECOLINE],Ki,[26],0.27 µM
same,Ki,[7],0.27 µM
